SKN-1 inh = blocks SKN-1 activity in C. elegans; C. elegans VP596 Pgst-4::GFP/RFP ratio, acrylamide-induced, 24 h; inhibition, % at 21.8 µM; hit rate 0.49% among 360,000; AID 624304;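 active = interference check ratio from 0.5 to 1.5 plus GFP to RFP signal ratio inhibition reaching or exceeding a fixed threshold, cut at about 30% in these data, passing the limit was not always enough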
Tn6 DDE FP = inhibitors of Tn6 peptide binding to human fibrin DD(E); hit rate 0.21% among 370,000; Fibrin DD(E) TRITC-Tn6 fluorescence polarization displacement; inhibition, % at 8.3 µM;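 active = inhibition above a per-campaign cutoff: mean of compounds within control limits plus 3 SD, cut at about 15% in these data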;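 also: 0% = median of all compound wells on the plate and 100% = blocking peptide control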
Target sequence (P02675 whole entry, looked up): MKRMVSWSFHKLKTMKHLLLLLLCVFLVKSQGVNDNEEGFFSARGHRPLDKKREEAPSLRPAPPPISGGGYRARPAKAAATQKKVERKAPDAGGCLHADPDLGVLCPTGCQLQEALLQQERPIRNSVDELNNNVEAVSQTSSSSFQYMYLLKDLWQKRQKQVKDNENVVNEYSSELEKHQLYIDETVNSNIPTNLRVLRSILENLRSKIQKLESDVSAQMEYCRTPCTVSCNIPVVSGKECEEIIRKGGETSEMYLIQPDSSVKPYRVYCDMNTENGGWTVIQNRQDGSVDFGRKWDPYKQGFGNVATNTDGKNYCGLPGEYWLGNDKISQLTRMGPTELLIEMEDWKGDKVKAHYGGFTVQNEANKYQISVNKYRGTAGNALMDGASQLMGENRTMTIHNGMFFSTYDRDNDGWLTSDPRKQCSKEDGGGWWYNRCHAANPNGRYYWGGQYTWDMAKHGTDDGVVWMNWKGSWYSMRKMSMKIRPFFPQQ
DDE Tn7 FP inh = DD(E)-Tn7 binding inhibition, primary FP screen | P02675 | FP displacement of FITC-Tn7 peptide from fibrin DD(E); 0% = median of compound wells per plate | inhibition, % at 8.3 µM | hit rate 0.13% among 370,000 | AID 720508;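 active = inhibition above the mean of compounds falling within the control limits plus 3 SD of them, cut at about 14% in these data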;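 also: 0% = plate median of compound wells and 100% = 10 µM Aha-Tn7 peptide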
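Assay system: Human fibrin DD(E) protein | Medium: Tris buffer with calcium and detergent, pH 7.8 | Reagent: 0.1 µM fluorescent Tn7 | Compound dosing: Single point at 8.3 µM | Times: 10 min preincubation, 3 h with tracer, room temperature | Detection: Fluorescence polarization of the labelled Tn7 tracer | Controls: Aha-Tn7 high control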
MT1-MMP act inh = blocks activation of human MT1-MMP; P50281; HT1080 RFP-PRO-GFP cells, GFP/RFP ratio fluorescence, overnight; percent of plate control window, DMSO zero; GFP/RFP ratio change, % at 20 µM; hit rate 0.061% among 360,000;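 active = GFP/RFP ratio change of at least 30% with cell ATP level not reduced by more than half and red fluorescence within 50% of control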
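Compound: 20 µM single dose, 1% DMSO / System: HT1080 RFP-PRO-GFP cells / Controls: DMSO and RFP-L50D-GFP cell wells / Read-out basis: GFP/RFP fluorescence ratio / Schedule: overnight compound exposure at 37 °C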
* = called active by the depositor; · = no result given. The list is not random: actives were taken first. Their share in the collection is about 0.84%.

SMILES	SKN-1 inh	Tn6 DDE FP	DDE Tn7 FP inh	MT1-MMP act inh
CCOC(=O)CC[C@H]1CC[C@]2(CCCN(C(=O)c3ccc4ccccc4n3)C2)O1	·	0.5	-10.0	·
O=C(NCc1nc2ccccc2[nH]1)C1=C[C@@H](C2CCCCC2)C[C@@H](OCc2ccc(CO)cc2)O1	19.5	-1.4	-4.4	1.5
O=C(C1CCN(c2cncnc2)CC1)N1CCCC1	·	13.2	6.7	·
CN1CCC(N(C)CC(=O)Nc2ccccc2N2CCOCC2)CC1	39.5*	0.6	3.1	-1.1
O=C(Nc1cccc(Cl)c1)Nc1cc(S(=O)(=O)N2CCCCC2)ccc1Cl	-2.7	55.1*	4.7	-17.0
CCCS(=O)(=O)NC(=O)C1(C)CCN(C(=O)c2cccc(C)c2C)C1 (stereo not given)	35.4*	-0.2	-2.0	·
CCN(CC)c1ccc(N=Nc2ncn[nH]2)cc1	45.6*	0.7	2.3	28.5
Clc1ccc(-c2cc(CSc3cccc(Cl)c3)on2)cc1	60.2*	-8.0	1.3	4.7
Cn1cccc1/C=C1\SC(=S)N(NC(=O)c2cccc(Cl)c2)C1=O	38.5*	-0.1	-5.7	-8.1
Cc1ccccc1Cn1cc(COC(=O)NCC(C)C)nn1	·	-5.1	-0.6	·
C[C@H](CO)N1C[C@H](C)[C@H](CN(C)S(=O)(=O)c2cn(C)cn2)Oc2ccc(NC(=O)Nc3ccc(C(F)(F)F)cc3)cc2CC1=O	17.8	-13.7	0.0	13.0
CN(C)[C@@H]1CCN(c2ccc3c(c2)OCCCN(C2CC2)S3(=O)=O)C1	·	-3.7	-1.2	·
Cc1cccc(CSc2ccc(-c3ccco3)nn2)c1	2.5	-7.8	-2.6	5.5
COc1ccc(S(=O)(=O)N2CCN(CC(=O)NC(C)c3cccs3)CC2)cc1 (stereo not given)	-1.0	-5.0	-2.1	-0.8
Cc1cc(Cl)cc(C)c1OCCCCN1CCOCC1	42.5*	0.3	-0.2	7.4
O=c1oc2ccc3ccccc3c2cc1-c1nnc(-c2ccccc2)o1	52.1*	-0.9	8.5	6.0
Fc1ccccc1CSc1ccc(-c2ccco2)nn1	38.6*	5.3	-3.0	3.2
O=C(CCn1c(=O)c2ccccc2n(CC(=O)NCCC2=CCCCC2)c1=O)NCc1ccco1	35.1*	-0.5	2.9	1.7
CN1CCN(S(=O)(=O)c2ccc(NC(=O)Nc3cccc(Cl)c3)cc2)CC1	-13.5	-15.5	2.5	-7.0
CCCCOC(=O)Nc1ccc(N2CCCCC2)cc1	45.5*	-7.5	-0.8	5.9
CN1CCCN(c2cc(-c3ccc4ccccc4c3)nc3ccnn23)CC1	78.1	8.4	-8.7	61.1
Cc1ccc(CN2CCC2(C)C(=O)NC(C)C)cc1 (stereo not given)	14.5	0.7	-1.5	2.3
O=C(c1cccc(C(F)(F)F)c1)C1CCCN(C(=O)CCn2cnnn2)C1 (stereo not given)	-4.1	1.6	-0.5	7.0
CC(=O)n1cc([C@H]2C=C(C(=O)NCc3ccccc3)O[C@@H](OCCCCO)C2)c2ccccc21	-15.6	4.8	-3.0	-3.7
COC(=O)c1ccc(S(=O)(=O)N2CCCCCC2)cc1	35.2*	-2.2	-5.3	-2.1
SMILES	SKN-1 inh	Tn6 DDE FP	DDE Tn7 FP inh	MT1-MMP act inh
CN1/C(=C/C(=S)NC(=O)C2CCC2)C(C)(C)c2ccccc21	41.2*	3.7	5.0	-17.3
Brc1ccc(-c2nc(-c3ccncc3)no2)o1	49.4*	-0.6	-2.1	·
O=C(NCc1nnnn1-c1ccc(Cl)cc1)C1CC(=O)N(c2ccc(F)cc2)C1 (stereo not given)	2.2	-9.6	2.3	-1.3
CCN1C(=O)/C(=C/N(C)c2ccccc2)OC1=S	35.6*	-1.6	-7.9	-8.1
C#CCCN([C@H](C(=O)OC)C(C)C)S(=O)(=O)c1ccccc1Br	·	7.4	-0.9	·
CCCCOC(=O)Nc1ccc(C(C)C)cc1	33.3*	-3.1	0.2	1.7
CC(=O)C1(C(=O)Nc2cc(C)cc(C)c2)CC(c2ccccn2)=NO1 (stereo not given)	·	-4.3	-3.7	·
c1ccc(-n2nnc(-c3nccs3)n2)cc1	36.4*	-3.8	-1.5	-2.3
N/C(=N\OC(=O)c1cccc(Br)c1)c1ccncc1	45.5*	0.2	6.8	0.7
COC(=O)C1=C(N)Oc2cc(C)n(CC3CCCO3)c(=O)c2C1c1ccccc1OC (stereo not given)	-7.7	-7.4	1.4	-1.0
O=C(CN(Cc1ccco1)C(=O)CNS(=O)(=O)c1ccc(Cl)cc1)NC1CCCCC1	37.5*	-2.9	-3.9	-5.3
Cc1onc(-c2c(F)cccc2Cl)c1C(=O)Nc1nc2ccccc2[nH]1	41.7*	-0.4	-0.2	3.6
Cn1cccc1/C=C1\SC(=S)N(NC(=O)c2ccccc2)C1=O	38.5*	-5.5	-0.8	-7.0
O=C(OCc1cn(Cc2ccc(F)c(F)c2)nn1)N1CCOCC1	·	-0.6	0.8	·
COc1ccc(CCNC(=O)c2cccc(S(=O)(=O)N3CCc4ccccc4C3)c2)cc1	1.6	0.8	-8.3	3.2
c1ccc(-c2nc(-c3ccncc3)no2)cc1	68.9*	0.0	3.1	-3.6
c1ccc(CSc2ccc(-c3ccco3)nn2)cc1	36.1*	7.1	-8.1	-0.1
COC(=O)[C@]12C[C@H](CC(=O)NCCCCc3ccccc3)C(=O)N(Cc3ccco3)C1=C[C@H](C(C)(C)C)O[C@@H]2C	·	4.2	-4.9	·
O=C(OCC#CCSc1nnc(-c2cccc3ccccc23)o1)c1ccc(F)cc1F	·	-4.5	-2.2	·
O=S(=O)(c1cccc(C(F)(F)F)c1)c1ccc(O)cn1	-2.7	3.1	0.8	2.3
COc1ccc(-c2nc(-c3cccs3)no2)cc1	38.2*	0.0	1.0	1.1
Clc1ccccc1/C=C/c1nc(-c2cccnc2)no1	38.8*	5.4	-4.0	-4.6
COc1ccc(C2Nc3ccccc3C(=O)N2Cc2ccco2)cc1COc1ccc(F)cc1 (stereo not given)	42.6*	-6.7	3.2	-13.1
N/C(=N\OC(=O)c1ccc(Br)cc1)c1ccncc1	23.9	-4.3	4.1	2.1
COC(=O)[C@H]1C[C@@]2(C)c3ccccc3N(C(=O)OC(C)(C)C)[C@H]2N1C(=O)OC(C)(C)C	·	13.9	-3.8	·
SMILES	SKN-1 inh	Tn6 DDE FP	DDE Tn7 FP inh	MT1-MMP act inh
Cc1cccc(C(=O)O/N=C(\N)c2ccccn2)c1	36.8*	-1.6	8.2	-1.2
CC(C)(C)c1ccc(-c2nnc(SCC(=O)Nc3ccc(S(=O)(=O)Nc4nccs4)cc3)n2-c2ccc(Cl)cc2)cc1	·	1.6	-6.6	·
Cc1ccc(CSc2ccc(-c3ccco3)nn2)cc1	8.5	1.7	0.5	0.9
O=C(Nc1ccc2oc(-c3ccccc3)nc2c1)c1cccnc1	38.8*	2.5	2.1	3.3
O=C(Nc1ccc(CN2CCOCC2)cc1)c1ccc(N2CCCC2)c([N+](=O)[O-])c1	3.7	-5.5	-5.9	4.3
CCc1ccc(-c2nc(-c3ccncc3)no2)cc1	47.9*	4.9	-0.2	0.8
